From ChEMBL document CHEMBL1148178, “Dicranin, an antimicrobial and 15-lipoxygenase inhibitor from the moss Dicranum scoparium” (1993) come the findings set out here.

One may read the zone of inhibition as the size of the clear area around the sample on an inoculated plate.

Format in all cases: functional
What all share (conditions): read-out: Diameter of inhibition zone

One experiment concerns Enterococcus faecalis. Put plainly: Antibacterial activity against Streptococcus faecalis NCIB 775 at 1000 ug/disk after 24 hrs by disk diffusion assay. In outline: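 Test material loaded onto 6 mm sterile filter-paper discs. Each disc sits at the centre of a plate of 15 ml plate count agar overlaid with 3 ml soft nutrient agar (nutrient broth + 0.7% agar) carrying 1% of a 16–18 h culture. Activity is read as the diameter of the no-growth zone around the disc.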
(In general: In agar diffusion tests the substance spreads into inoculated agar from a disc or well.)

Experiment [1] deals with Geobacillus stearothermophilus. The experiment in a line: Antibacterial activity against Bacillus stearothermophilus NCA 1518 at 1000 ug/disk after 24 hrs by disk diffusion assay. The method in brief: (§1)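 Sterile 6 mm filter-paper disc bearing sample set in the centre of a Petri dish of 15 ml plate count agar. Overlaid with 3 ml soft nutrient agar (nutrient broth + 0.7% agar) seeded with 1% of a 16–18 h culture of the test strain. Read-out is the diameter of the growth-free zone around the disc.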

The test system of another experiment is Staphylococcus aureus. Put plainly: Antibacterial activity against Staphylococcus aureus T-AQ 49/YF29 at 1000 ug/disk after 24 hrs by disk diffusion assay. The method in brief:
as §1

For the next experiment, the system named is Bacillus cereus. The experiment in a line: Antibacterial activity against Bacillus cereus NCIB 3329 at 500 ug/disk after 24 hrs by disk diffusion assay. The method in brief:
as §1

For another experiment, the system named is Bacillus subtilis. Put plainly: Antibacterial activity against Bacillus subtilis NCIB 3610 at 1000 ug/disk after 24 hrs by disk diffusion assay. In outline:
as §1

As for `CCCCCC/C=C\CCCCCCCC(=O)O` [PALMITOLEIC ACID], the zone of inhibition at 1000 µg/disc was 20 mm in the experiment on Enterococcus faecalis, 45 mm in experiment [1], 22 mm with Staphylococcus aureus and 14 mm in the experiment on Bacillus subtilis. Further, in the experiment with Bacillus cereus, the zone of inhibition at 500 µg/disc stood at 14 mm.
